Type in all cases: cell-based
In data set [1] the test system is HIV-1 RT-resistant mutant K101E/M184V. Kind of data set: Single-round infectivity assay, K101E/M184V. The settings on record: read-out: EC50 K101E/M184V; single-round infection, n = 3. Summed up: (§1)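 Single-round infection with the HIV-1-based vector pNLNgoMIVR-ΔENV.LUC (Env-deleted, luciferase-carrying) bearing the indicated RT mutation(s), used to derive EC50. The mutant vectors are previously described constructs.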

Data set [2] deals with HIV-1 RT-resistant mutant M184V. Kind of data set: Single-round infectivity assay, M184V. The note with it: read-out: EC50 M184V; single-round infection, n = 3. The method in brief:
as §1

Data set [3] deals with HIV-1 NNRTI-resistant mutant Y188L. Kind of data set: Single-round infectivity assay, Y188L. The settings on record: Human immunodeficiency virus 1, read-out: EC50 Y188L. Summed up: as §1
Data set [4] relates to HIV-1 NNRTI-resistant mutant V106A/G190A/F227L. Kind of data set: Single-round infectivity assay, V106A/G190A/F227L. The settings on record: Human immunodeficiency virus 1, read-out: EC50 V106A/G190A/F227L. Summed up:
as §1

In data set [5] the test system is HIV-1 NNRTI-resistant mutant G190S. The experiment in a line: Single-round infectivity assay, G190S. The settings on record: read-out: EC50 G190S; single-round infection, n = 3. The method in brief:
as §1

A short description of data set [6]: Cellular cytotoxicity, ATP-dependent luminescence assay. Summed up: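 Cytotoxicity measured by ATP-dependent luminescence, with CC50 derived. Values are from three independent experiments (n = 3), and standard deviations are reported.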
Data set [7] concerns HIV-1 RT-resistant mutant D67E. Kind of data set: Single-round infectivity assay, D67E. The note with it: read-out: EC50 D67E; single-round infection, n = 3. Summed up: as §1
The test system of data set [8] is HIV-1 NNRTI-resistant mutant K103N. Kind of data set: Single-round infectivity assay, K103N. The note with it: Human immunodeficiency virus 1, read-out: EC50 K103N. The method in brief: as §1
For data set [9], the system named is HIV-1 NNRTI-resistant mutant E138K. Kind of data set: Single-round infectivity assay, E138K. The settings on record: Human immunodeficiency virus 1, read-out: EC50 E138K. The method in brief: as §1
The test system of data set [10] is HIV-1 NNRTI-resistant mutant L100I/K103N. The experiment in a line: Single-round infectivity assay, L100I/K103N. The settings on record: Human immunodeficiency virus 1, read-out: EC50 L100I/K103N. Summed up: as §1
The test system of data set [11] is HIV-1 RT-resistant mutant K101E. The experiment in a line: Single-round infectivity assay, K101E. The settings on record: Human immunodeficiency virus 1, read-out: EC50 K101E. Summed up: as §1
For data set [12], the system named is HIV-1 RT-resistant mutant E40K. Kind of data set: Single-round infectivity assay, E40K. The note with it: read-out: EC50 E40K; single-round infection, n = 3. Summed up: as §1
The test system of data set [13] is HIV-1 NNRTI-resistant mutant M230L. Kind of data set: Single-round infectivity assay, M230L. The settings on record: Human immunodeficiency virus 1, read-out: EC50 M230L. Summed up:
as §1

Data set [14] concerns HIV-1 NNRTI-resistant mutant K103N/P225H. Kind of data set: Single-round infectivity assay, K103N/P225H. The note with it: Human immunodeficiency virus 1, read-out: EC50 K103N/P225H. Summed up: as §1
Data set [15] deals with HIV-1 NNRTI-resistant mutant G190A. The experiment in a line: Single-round infectivity assay, G190A. The note with it: read-out: EC50 G190A; single-round infection, n = 3. Summed up:
as §1

The subject of data set [16] is HIV-1 NNRTI-resistant mutant H221Y. Kind of data set: Single-round infectivity assay, H221Y. The note with it: Human immunodeficiency virus 1, read-out: EC50 H221Y. The method in brief:
as §1

The subject of another data set is WT HIV-1. The experiment in a line: Single-round infectivity assay, WT RT vector. The settings on record: for EC50: Human immunodeficiency virus 1, read-out: EC50 WT; for TI (therapeutic index): calculated from CC50 and WT EC50. Summed up: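 Single-round infection with an HIV-1-based vector (pNLNgoMIVR-ΔENV.LUC, Env-deleted, luciferase-carrying) with wild-type RT, used to derive EC50. Therapeutic index is calculated from CC50 (ATP-dependent luminescence assay) and wild-type EC50. Three independent experiments (n = 3), with standard deviations.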

Data set [17] deals with HIV-1 DOR-resistant mutant L234I. The experiment in a line: Single-round infectivity assay, L234I. The note with it: read-out: EC50 L234I; single-round infection, n = 3. Summed up:
as §1

For data set [18], the system named is HIV-1 NNRTI-resistant mutant Y181C. Kind of data set: Single-round infectivity assay, Y181C. The settings on record: Human immunodeficiency virus 1, read-out: EC50 Y181C. The method in brief: as §1
Data set [19] concerns HIV-1 NNRTI-resistant mutant L100I. Kind of data set: Single-round infectivity assay, L100I. The note with it: Human immunodeficiency virus 1, read-out: EC50 L100I. Summed up: as §1
Data set [20] relates to HIV-1 NNRTI-resistant mutant K103N/Y181C. Kind of data set: Single-round infectivity assay, K103N/Y181C. The note with it: Human immunodeficiency virus 1, read-out: EC50 K103N/Y181C. Summed up: as §1
The test system of data set [21] is HIV-1 NNRTI-resistant mutant P236L. The experiment in a line: Single-round infectivity assay, P236L. The settings on record: read-out: EC50 P236L; single-round infection, n = 3. The method in brief:
as §1

In data set [22] the test system is HIV-1 RT-resistant mutant K101E/M184I. Kind of data set: Single-round infectivity assay, K101E/M184I. The note with it: read-out: EC50 K101E/M184I; single-round infection, n = 3. Summed up: as §1
Data set [23] relates to HIV-1 NNRTI-resistant mutant K101P. Kind of data set: Single-round infectivity assay, K101P. The settings on record: read-out: EC50 K101P; single-round infection, n = 3. Summed up: as §1
Data set [24] concerns HIV-1 DOR-resistant mutant V106A/L234I. The experiment in a line: Single-round infectivity assay, V106A/L234I. The note with it: read-out: EC50 V106A/L234I; single-round infection, n = 3. The method in brief: as §1
Data set [25] concerns HIV-1 DOR-resistant mutant V106A/F227L/L234I. The experiment in a line: Single-round infectivity assay, V106A/F227L/L234I. The note with it: read-out: EC50 V106A/F227L/L234I; single-round infection, n = 3. Summed up: as §1
Data set [26] relates to HIV-1 DOR-resistant mutant V106A/F227L. The experiment in a line: Single-round infectivity assay, V106A/F227L. The settings on record: read-out: EC50 V106A/F227L; single-round infection, n = 3. The method in brief: as §1

Structures are written as SMILES.

Usually CC50 stands for the concentration giving 50% cytotoxicity. A higher CC50 goes with lower toxicity to the cells. For `Cc1cc(/C=C/C#N)cc(C)c1-n1cnc2cnc(Nc3ccc4cc(C#N)ccc4c3)nc21` [Compound 10, (E)‐6‐((9‐(4‐(2‐cyanovinyl)‐2,6‐dimethylphenyl)‐9H‐purin‐2‐yl)amino)‐2‐naphthonitrile], the EC50 was 4.7 ± 0.8 nM in data set [1]; 3.1 ± 0.4 nM in data set [2]; 180 ± 14.7 nM in [3]; 7 ± 0.5 nM in data set [4]; 2.1 ± 0.1 nM in [5]; 10 ± 1.9 nM in data set [7]. Besides, the EC50 in data set [8] stood at 24.5 ± 4.9 nM; in data set [9], 32.7 ± 4.4 nM; in data set [10], 386 ± 19.9 nM; in data set [11], 13.4 ± 1 nM; in data set [12], 4.2 ± 0.7 nM; in data set [13], 33.8 ± 2.7 nM. In addition, the EC50 in data set [14] is 103 ± 8.1 nM; in data set [15], 1.6 ± 0.3 nM; in data set [16] it was 3.4 ± 0.3 nM; in the data set on WT HIV-1, 2.3 ± 0.2 nM; in data set [17], 2.3 ± 0.2 nM; in [18] it was 47.7 ± 7.8 nM. The EC50 in [19] was 24.2 ± 6.1 nM; in data set [20], 468 ± 88.8 nM; in data set [21], 1.6 ± 0.1 nM; in data set [22] it was 14 ± 0.1 nM. Further, the CC50 in data set [6] is 10800 ± 1200 nM. Further, the “TI (therapeutic index)” value in the data set with WT HIV-1 is listed as 4,696.
For `Cc1cc(/C=C/C#N)cc(C)c1Nc1nc(Nc2ccc(/C=C/C#N)cc2)ncc1N` [Compound 12, (E)‐3‐(4‐((5‐amino‐2‐((4‐((E)‐2‐cyanovinyl)phenyl)amino)pyrimidin‐4‐yl)amino)‐3,5‐dimethylphenyl)acrylonitrile], the EC50 in [3] amounted to 44 ± 2.6 nM; in data set [4], 2.5 ± 0.5 nM; in data set [23], 126 ± 29.4 nM; in data set [24], 1.4 ± 0.5 nM; in data set [8] it was 1.6 ± 0.2 nM; in [9], 6.5 ± 0.9 nM. For the same molecule, the EC50 in data set [25] is 1.3 ± 0.1 nM; in data set [10], 16.1 ± 0.2 nM; in [11], 3.4 ± 0.1 nM; in data set [26], 2 ± 0.1 nM; in data set [13], 16.9 ± 1.2 nM; in data set [14] it was 1.6 ± 0.2 nM. Further, the EC50 stood at 1.6 ± 0.1 nM in [16]; 1.2 ± 0.2 nM in the data set with WT HIV-1; 5.3 ± 0.8 nM in data set [18]; 1.8 ± 0.2 nM in data set [19]; 22.4 ± 1.1 nM in [20]. The molecule also yielded a CC50 in [6] of 32200 ± 1500 nM. Further, the “TI (therapeutic index)” value with WT HIV-1 is listed as >25,000.

(Values after publication PMC7821153 (Chemical Biology & Drug Design, 2020).)
